Data reported in ChEMBL document CHEMBL1141112, “Synthesis and antiinflammatory activity of coumarin derivatives” (J Med Chem, 2005).
The source made the active and inactive calls. No cut-off for these calls is given here.

How the values were obtained:
[1] = target: T1, Seed linoleate 13S-lipoxygenase-1 (Glycine max, UniProt P08170); test: Inhibitory concentration against soybean lipoxygenase upon incubation with sodium linoleate (0.1 mM) at RT; no action
T1 sequence (P08170 whole entry): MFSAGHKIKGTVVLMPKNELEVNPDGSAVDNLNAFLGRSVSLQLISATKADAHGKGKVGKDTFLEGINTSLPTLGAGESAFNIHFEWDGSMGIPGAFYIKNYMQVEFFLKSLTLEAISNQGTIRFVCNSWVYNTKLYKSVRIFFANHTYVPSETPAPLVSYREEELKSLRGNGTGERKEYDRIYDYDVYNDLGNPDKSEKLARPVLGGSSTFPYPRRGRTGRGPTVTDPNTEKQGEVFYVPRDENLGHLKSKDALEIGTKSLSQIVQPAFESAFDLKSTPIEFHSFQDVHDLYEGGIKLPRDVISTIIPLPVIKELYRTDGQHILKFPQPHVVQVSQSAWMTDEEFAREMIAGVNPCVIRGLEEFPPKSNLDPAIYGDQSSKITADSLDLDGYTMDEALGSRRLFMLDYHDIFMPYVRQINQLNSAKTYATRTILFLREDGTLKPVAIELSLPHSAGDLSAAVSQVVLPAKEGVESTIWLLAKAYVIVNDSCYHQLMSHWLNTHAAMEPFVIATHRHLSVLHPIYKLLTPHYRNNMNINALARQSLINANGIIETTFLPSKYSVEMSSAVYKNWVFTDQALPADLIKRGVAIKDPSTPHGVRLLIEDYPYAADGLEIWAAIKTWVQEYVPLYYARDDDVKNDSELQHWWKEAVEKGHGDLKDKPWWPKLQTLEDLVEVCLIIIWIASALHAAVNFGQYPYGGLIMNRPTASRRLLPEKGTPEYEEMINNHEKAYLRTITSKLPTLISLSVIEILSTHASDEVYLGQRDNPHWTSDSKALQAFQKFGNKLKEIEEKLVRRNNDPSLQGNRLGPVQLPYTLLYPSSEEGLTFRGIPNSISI

[2] = Percent heme protein dependent lipid peroxidation (1 mM) upon incubation for 10 min at 37 degree C. in pH 7.4 with arachidonic acid and H2O2; no action; assay type: functional
Procedure, shortened: (§1)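 Heme 50 μM, arachidonic acid 0.4 mM, test compound and H2O2 0.5 mM incubated together for 10 min at 37 °C in KH2PO4–KOH buffer (50 mM, pH 7.4). Tested at 0.1 and 1 mM. At least triplicate; absorbance SD under 10% of mean.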

[3] = Percent heme protein dependent lipid peroxidation (0.1 mM) upon incubation for 10 min at 37 degree C. in pH 7.4 with arachidonic acid and H2O2; no action; assay type: functional; procedure, shortened: as §1
[4] = Superoxide radical scavenging activity at 1 mM upon incubation for 2 min at RT in pH 7.4 with PMS, NADH and NBT by nitroblue tetrazolium method
Rattus norvegicus [5] = test: Percent inhibition of carrageenan 2% (0.1 mL intradermal) induced paw edema at the i.p. dose of 0.01 m mol/kg in fisher 344 rats; n=5; assay type: functional
Procedure, shortened: (§2)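 Right hind paw edema in Fischer 344 rats (150–200 g) induced by intradermal 0.1 mL 2% carrageenin in water. Rats killed 3.5 h after carrageenin; injected minus uninjected paw weight compared with water-treated controls and expressed as percent inhibition. Mean of two experiments, five animals per group; Student's t-test.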

[6] = Percent heme protein dependent lipid peroxidation at (1 mM) upon incubation for 10 min at 37 degree C. in pH 7.4 with arachidonic acid and H2O2; assay type: functional; procedure, shortened: as §1
[7] = Percent heme protein dependent lipid peroxidation at (0.1 mM) upon incubation for 10 min at 37 degree C. in pH 7.4 with arachidonic acid and H2O2; assay type: functional; procedure, shortened: as §1
[8] = Superoxide radical scavenging activity at 1 mM upon incubation for 2 min at RT in pH 7.4 with PMS, NADH and NBT by nitroblue tetrazolium method; no action
[9] = target: T1, Seed linoleate 13S-lipoxygenase-1; test: Inhibitory concentration against soybean lipoxygenase upon incubation with sodium linoleate (0.1 mM) at RT
Procedure, shortened: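 Soybean lipoxygenase (0.2 mL enzyme solution, 1/3 ×10^4 w/v in saline) incubated at room temperature with test compounds in ethanol and sodium linoleate 0.1 mM as substrate. Conversion to 13-hydroperoxylinoleic acid followed at 234 nm and compared with NDGA as standard inhibitor. Run at least in triplicate; SD of absorbance under 10% of mean.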

Rattus norvegicus [10] = test: Onset of arthritis measured as arthritic score at i.p. dose of 0.001 m mol/kg in rats injected intradermally with Freund's adjuvant after 22 days; assay type: functional
Procedure, shortened: (§3)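 Fischer 344 rats, five per group, given Freund's adjuvant (0.6 mg desiccated Mycobacterium butyricum in 0.1 mL liquid paraffin) intradermally at tail base. Compound given ip at 0.001 mmol/kg from day 0, every other day for 24 days; absolute controls got vehicle only. Score: one point per inflamed wrist/ankle plus one per involved phalangeal joint, max five per limb, every 2 days from day 14. Run in duplicate.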

Rattus norvegicus [11] = test: Onset of arthritis measured as arthritic score at i.p. dose of 0.001 m mol/kg in rats injected intradermally with Freund's adjuvant after 24 days; assay type: functional; procedure, shortened: as §3
Rattus norvegicus [12] = test: Percent change in body weight of (FA) adjuvant induced rats at i.p. dose of 0.001 m mol/kg after 24 days; assay type: functional
Rattus norvegicus [13] = test: Onset of arthritis measured as arthritic score at i.p. dose of 0.001 m mol/kg in rats injected intradermally with Freund's adjuvant after 0 days; assay type: functional; procedure, shortened: as §3
Rattus norvegicus [14] = test: Onset of arthritis measured as arthritic score at i.p. dose of 0.001 m mol/kg in rats injected intradermally with Freund's adjuvant after 2 days; assay type: functional; procedure, shortened: as §3
Rattus norvegicus [15] = test: Onset of arthritis measured as arthritic score at i.p. dose of 0.001 m mol/kg in rats injected intradermally with Freund's adjuvant after 4 days; assay type: functional; procedure, shortened: as §3
Rattus norvegicus [16] = test: Onset of arthritis measured as arthritic score at i.p. dose of 0.001 m mol/kg in rats injected intradermally with Freund's adjuvant after 6 days; assay type: functional; procedure, shortened: as §3
Rattus norvegicus [17] = test: Onset of arthritis measured as arthritic score at i.p. dose of 0.001 m mol/kg in rats injected intradermally with Freund's adjuvant after 8 days; assay type: functional; procedure, shortened: as §3
Rattus norvegicus [18] = test: Onset of arthritis measured as arthritic score at i.p. dose of 0.001 m mol/kg in rats injected intradermally with Freund's adjuvant after 10 days; assay type: functional; procedure, shortened: as §3
Rattus norvegicus [19] = test: Onset of arthritis measured as arthritic score at i.p. dose of 0.001 m mol/kg in rats injected intradermally with Freund's adjuvant after 12 days; assay type: functional; procedure, shortened: as §3
Rattus norvegicus [20] = test: Onset of arthritis measured as arthritic score at i.p. dose of 0.001 m mol/kg in rats injected intradermally with Freund's adjuvant after 14 days; assay type: functional; procedure, shortened: as §3
Rattus norvegicus [21] = test: Onset of arthritis measured as arthritic score at i.p. dose of 0.001 m mol/kg in rats injected intradermally with Freund's adjuvant after 16 days; assay type: functional; procedure, shortened: as §3
Rattus norvegicus [22] = test: Onset of arthritis measured as arthritic score at i.p. dose of 0.001 m mol/kg in rats injected intradermally with Freund's adjuvant after 18 days; assay type: functional; procedure, shortened: as §3
Rattus norvegicus [23] = test: Onset of arthritis measured as arthritic score at i.p. dose of 0.001 m mol/kg in rats injected intradermally with Freund's adjuvant after 20 days; assay type: functional; procedure, shortened: as §3
Rattus norvegicus [24] = test: Duration of paralysis in rats (injected i.p. with 10 mg/1 mL/g of zoxazolamine) at i.p. dose of 0.001 m mol/kg after 24 days; assay type: functional
Procedure, shortened: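 Fischer 344 rats, groups of five, given Freund's Adjuvant intradermally at tail base; compound ip 0.001 mmol/kg from day zero every other day for 24 days. On day 24, ≥12 h after last dose, zoxazolamine ip 10 mg/1 mL/g as aqueous Tween 80 suspension; paralysis duration timed. Run in duplicate.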

[25] = target: Prostaglandin G/H synthase 1 (Homo sapiens) (UniProt P23219); details: at 1 mM
Chain of Prostaglandin G/H synthase 1 (Homo sapiens) (P23219 whole entry): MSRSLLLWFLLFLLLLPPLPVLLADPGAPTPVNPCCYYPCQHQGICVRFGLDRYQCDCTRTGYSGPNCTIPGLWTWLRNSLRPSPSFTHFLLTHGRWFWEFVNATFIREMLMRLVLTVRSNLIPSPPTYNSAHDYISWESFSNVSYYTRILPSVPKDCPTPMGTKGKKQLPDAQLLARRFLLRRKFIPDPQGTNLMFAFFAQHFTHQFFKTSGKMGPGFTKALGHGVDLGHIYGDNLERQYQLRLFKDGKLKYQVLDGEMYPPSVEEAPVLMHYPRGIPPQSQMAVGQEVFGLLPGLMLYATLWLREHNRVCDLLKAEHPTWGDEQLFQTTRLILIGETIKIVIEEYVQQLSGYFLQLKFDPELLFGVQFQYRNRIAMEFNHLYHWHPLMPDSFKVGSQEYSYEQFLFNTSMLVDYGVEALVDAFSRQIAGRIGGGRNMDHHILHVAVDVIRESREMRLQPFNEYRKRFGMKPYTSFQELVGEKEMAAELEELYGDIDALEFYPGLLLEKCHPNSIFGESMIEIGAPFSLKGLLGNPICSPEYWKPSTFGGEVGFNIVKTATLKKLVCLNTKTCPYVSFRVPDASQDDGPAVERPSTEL

Rattus norvegicus [26] = test: Percent inhibition of carrageenan 2% (0.1 mL intradermal) induced paw edema at the i.p. dose of 0.01 m mol/kg in fisher 344 rats; n=5; no action; assay type: functional, organism-based; procedure, shortened: as §2
Rattus norvegicus [27] = test: Onset of arthritis measured as arthritic score at p.o. dose of 80 mg/kg in rats injected intradermally with Freund's adjuvant after 24 days; assay type: functional; details: route oral

Compound | Lipid peroxidation [3] | Scavenging Activity [4] [%] | Inhibition (Rattus norvegicus [5]) [%] | Lipid peroxidation [6] [%] | Lipid peroxidation [7] | Scavenging Activity [8] | IC50 [9] [µM] | further results
CC(=O)CC(c1ccccc1)c1c(O)c2ccccc2oc1=O (stereo not drawn) [WARFARIN] | No action | 25 | 41 | – | – | – | – | IC50 [1]: No Action; Lipid peroxidation [2]: No action
O=c1ccc2ccccc2o1 [COUMARIN] | – | 88.9 | 30.2 | 19.2 | 9.1% | – | – | –
O=c1ccc2ccc(O)c(CN3CCCCC3)c2o1 | No action | – | 47.4 | 7.6 | – | No action | 37 | –
CC(Cc1ccc(O)c(O)c1)C(C)Cc1ccc(O)c(O)c1 (stereo not drawn) | – | – | – | 26.1 | inactive | inactive | – | –
O=c1ccc2ccc(O)c(CNCCc3ccccc3)c2o1 | – | 22.2 | 31.2 | 5.5 | 18.2% | – | 41 | –
COc1ccc2c(c1)c(CC(=O)O)c(C)n2C(=O)c1ccc(Cl)cc1 [INDOMETHACIN] | – | – | 47 | – | – | – | – | –
CN1COc2ccc3ccc(=O)oc3c2C1 | No action | – | 53.6 | – | – | – | 42 | Lipid peroxidation [2]: No action
CCNCc1c(O)ccc2ccc(=O)oc12 | No action | – | 53.6 | 5.5 | – | No action | 52 | –
O=c1ccc2ccc(O)c(CNCc3ccccc3)c2o1 | – | – | 47.5 | 35.6 | 19.5% | No action | 44 | –
NCCNCc1c(O)ccc2ccc(=O)oc12 | No action | – | 56 | 22.1 | – | No action | > 1000 | –
NCCCNCc1c(O)ccc2ccc(=O)oc12 | No action | 50 | 53.4 | – | – | – | > 1000 | Lipid peroxidation [2]: No action
O=c1ccc2ccc(O)c(CN3CCNCC3)c2o1 | – | – | 77.7 | 21.9 | 19.5% | No action | 100 | Arthritic score (Rattus norvegicus [10]): 4.8; Arthritic score (Rattus norvegicus [11]): 5.8; Change of body weight (Rattus norvegicus [12]): 18.4%; Arthritic score (Rattus norvegicus [13]): 0; Arthritic score (Rattus norvegicus [14]): 0; Arthritic score (Rattus norvegicus [15]): 0; Arthritic score (Rattus norvegicus [16]): 0; Arthritic score (Rattus norvegicus [17]): 0; Arthritic score (Rattus norvegicus [18]): 0; Arthritic score (Rattus norvegicus [19]): 0; Arthritic score (Rattus norvegicus [20]): 1.2; Arthritic score (Rattus norvegicus [21]): 0; Arthritic score (Rattus norvegicus [22]): 3.2; Arthritic score (Rattus norvegicus [23]): 3; Paralysis (Rattus norvegicus [24]): 292 min; inhibition [25]: 11%
O=c1ccc2ccc(O)cc2o1 [UMBELLIFERONE] | – | 80.6 | – | 26.1 | 14.6% | – | 43 | Arthritic score (Rattus norvegicus [10]): 5.2; Arthritic score (Rattus norvegicus [11]): 4; Change of body weight (Rattus norvegicus [12]): 18.6%; Arthritic score (Rattus norvegicus [13]): 0; Arthritic score (Rattus norvegicus [14]): 0; Arthritic score (Rattus norvegicus [15]): 0; Arthritic score (Rattus norvegicus [16]): 0; Arthritic score (Rattus norvegicus [17]): 0; Arthritic score (Rattus norvegicus [18]): 0; Arthritic score (Rattus norvegicus [19]): 0; Arthritic score (Rattus norvegicus [20]): 1.2; Arthritic score (Rattus norvegicus [21]): 1.2; Arthritic score (Rattus norvegicus [22]): 1.8; Arthritic score (Rattus norvegicus [23]): 2.6; Paralysis (Rattus norvegicus [24]): 232.5 min; inhibition (Rattus norvegicus [26]): No Action
CC(C)CNCc1c(O)ccc2ccc(=O)oc12 | No action | 33.3 | 55.4 | – | – | – | 47 | Lipid peroxidation [2]: No action
O=C(O)/C=C/c1ccc(O)c(O)c1 | inactive | 86.1 | – | 5.5 | – | – | – | –
CCCCCN(CCCCC)Cc1c(O)ccc2ccc(=O)oc12 | No action | – | 46.2 | 13.7 | – | No action | 13 | –
CCCCCNCc1c(O)ccc2ccc(=O)oc12 | – | – | 52.7 | 5.7 | 8.6% | No action | 59 | –
O=c1ccc2ccc(O)c(CN3CCOCC3)c2o1 | – | 58.3 | 75.7 | 19.9 | 19.5% | – | > 1000 | Arthritic score (Rattus norvegicus [10]): 4.25; Arthritic score (Rattus norvegicus [11]): 3.5; Change of body weight (Rattus norvegicus [12]): 7%; Arthritic score (Rattus norvegicus [13]): 0; Arthritic score (Rattus norvegicus [14]): 0; Arthritic score (Rattus norvegicus [15]): 0; Arthritic score (Rattus norvegicus [16]): 0; Arthritic score (Rattus norvegicus [17]): 0; Arthritic score (Rattus norvegicus [18]): 0; Arthritic score (Rattus norvegicus [19]): 0; Arthritic score (Rattus norvegicus [20]): 1.2; Arthritic score (Rattus norvegicus [21]): 1.25; Arthritic score (Rattus norvegicus [22]): 2.5; Arthritic score (Rattus norvegicus [23]): 3.25; Paralysis (Rattus norvegicus [24]): 212 min; inhibition [25]: 32%
CCCCC1C(=O)N(c2ccccc2)N(c2ccccc2)C1=O [PHENYLBUTAZONE] | – | – | – | – | – | – | – | Arthritic score (Rattus norvegicus [27]): 9
